MrgX1 ag = human MrgX1 receptor agonism, primary screen | Q96LB2 | MrgX1-HEK293 cells, Fluo-4 calcium fluorescence, agonist mode; active compounds read high | B-score at 10 µM | 0.44% of 310,000 active | AID 588627;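 active = calcium response B-score plate-corrected fluorescence ratio at least 3 library SD, with starting fluorescence B-score inside 5 SD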
Target sequence (Q96LB2 whole entry, looked up): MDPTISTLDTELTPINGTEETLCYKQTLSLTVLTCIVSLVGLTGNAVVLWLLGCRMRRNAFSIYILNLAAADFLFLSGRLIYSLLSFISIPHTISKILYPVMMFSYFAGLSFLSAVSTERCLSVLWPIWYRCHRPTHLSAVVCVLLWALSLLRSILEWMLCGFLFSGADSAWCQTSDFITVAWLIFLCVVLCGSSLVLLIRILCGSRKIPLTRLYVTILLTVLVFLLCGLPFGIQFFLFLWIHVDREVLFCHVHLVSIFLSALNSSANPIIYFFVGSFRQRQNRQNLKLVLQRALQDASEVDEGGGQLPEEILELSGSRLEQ
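Assay system: stable human MrgX1 HEK293 cell line. Quantity: 15,000 cells per well. Schedule: cells plated overnight, dye loaded 0.5 h 37 °C, 0.5 h room temperature. Detection: Fluo-4 NW calcium-flux fluorescence, kinetic read. Read-out basis: peak-minus-minimum fluorescence over baseline, converted to B scores. Control set: positive and negative control wells on each plate.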
MrgX1 antagonist = human MrgX1 receptor antagonism, primary screen; Q96LB2; MRGX1-HEK293 calcium flux, Fluo-4, BAM8-22 antagonism; active compounds read low; B-score at 10 µM; 1.3% of 310,000 active; AID 588676;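 active = calcium-response B-score plate-corrected more than 3 library SD below zero, starting fluorescence within 5 deviations, no agonist response on first addition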;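 also: peak minus trough fluorescence over baseline after final BAM8-22 challenge near maximal dose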
MrgX1 PAM = allosterically activates human MrgX1 receptor signaling. Q96LB2. MrgX1-HEK293, Fluo-4 calcium flux, FDSS; active compounds read high. B-score at 10 µM. 0.63% of 310,000 active;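 active = plate-corrected calcium response at least 3 library SD above typical, normal starting fluorescence, not activating the receptor alone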;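 also: compound read alongside a low EC10 to EC30 dose of BAM8-22 agonist; peak minus trough fluorescence over baseline measured at the second addition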
RGS4 inh = human RGS4 inhibition; B-score at 10 µM; HEK293 M3R/RGS4 inducible, Fluo-4 calcium flux; active compounds read high; triggered by carbachol at its EC20; P49798; AID 463165; 0.45% of 310,000 active;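 active = B-score, a plate-corrected calcium signal, over three deviations above library mean, with baseline fluorescence within five deviations of library mean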;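 also: RGS4 expression induced by doxycycline in cells with stable M3 receptor; B-score is computed from the integrated fluorescence ratio over baseline after carbachol; higher B-score means a larger calcium signal and so more RGS4 inhibition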
RGS4 act = RGS4 potentiation or activation; HEK293 M3R/inducible RGS4, carbachol calcium flux Fluo4; active compounds read low; AID 463111; B-score at 10 µM; 0.92% of 310,000 active;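 active = B-score of the integrated calcium signal more than 4 SD below the library mean, with starting fluorescence not abnormally high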;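 also: negative B-score means reduced calcium response which marks RGS4 activation or potentiation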
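Reagent: ECmax carbachol challenge; Test system: M3R-expressing HEK293 line, RGS4 induced by doxycycline; Schedule: overnight RGS4 induction, 30 min dye load 37 °C, 20 min compound RT; Detection: calcium dye Fluo4 fluorescence; Read-out: Agonist-evoked peak-minus-minimum fluorescence over baseline, integrated ratio, B score.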
Numbers without * were called inactive; i = inactive; ! = not confirmed by another sample. Most compounds without a hit are left out; they make up all but 3.5% or so of the library.

SMILES | MrgX1 ag | MrgX1 antagonist | MrgX1 PAM | RGS4 inh | RGS4 act
O=C(/C=C/c1ccccc1[N+](=O)[O-])Oc1ccccc1 | i | i | i | i | i
CCn1nc(C)c(/C=N/NC(=O)c2ccoc2C)c1C | i | -5.58* | i | i | i
COc1ccc(CCNC(=O)CC2SC(=NCCc3ccccc3)NC2=O)cc1OC (configuration not stated) | i | i | i | i | i
CC(C)C(=O)c1ccc(O)c(O)c1 | i | i | i | i | i
COc1c(O)c(=O)n2c3ccccc3c3ccnc1c32 | i | i | 37.4* | i | i
CCN(CC)CCNC(=O)c1c(C)n(-c2ccccc2)c2cc(Br)c(OC)cc12 | i | -7.26* | i | i | i
C#CCOc1ccc(C2C(C#N)=C(N)Oc3cc(O)ccc32)cc1 (configuration not stated) | i | i | i | i | i
Cc1c(CCC(=O)O)c(=O)oc2c(C)c3occ(-c4ccc(Cl)cc4)c3cc12 | i | i | 6.61* | i | i
CC(=O)c1ccc(S(=O)(=O)N(C)CC(=O)NCC2CCCCC2)cc1 | i | i | i | i | i
C/C(=N\NC(=O)c1ccc(Cn2cc([N+](=O)[O-])cn2)o1)c1cccc(NC(=O)C(C)C)c1 | i | -5.62* | i | i | i
CCN(CC)S(=O)(=O)c1ccc(NCc2ccccc2)nc1 | i | i | i | i | i
COc1cc(/C=C(\C#N)C(=O)NCCc2ccccc2)cc(OC)c1O | i | i | 7.27* | i | i
CC(Nc1nc(-c2cccnc2)nc2ccccc12)c1ccc(F)cc1 (configuration not stated) | i | i | i | i | -7.1*
Cc1c(CCOC(=O)c2ccc([N+](=O)[O-])cc2)sc[n+]1CC(=O)c1ccccc1 | i | i | i | i | i
Nc1nc(NCC2CCCO2)nc(Nc2ccc(Cl)cc2)c1[N+](=O)[O-] (configuration not stated) | i | i | 6.83* | i | i
O=C(N/N=C/c1cc2c(cc1Cl)OCO2)c1cc(-c2ccccc2)n[nH]1 | i | i | i | i | i
Cc1nc2ccccn2c1C(=O)N=Nc1c(O)n(CCC(C)C)c2ccccc12 | i | i | i | i | -7.31*
CCN(C(=O)CN1CCN(c2ccc(O)cc2)CC1)c1c(N)n(Cc2ccccc2)c(=O)[nH]c1=O | i | i | i | i | i
COCCn1c(-c2ccc(-c3ccc([N+](=O)[O-])cc3Br)o2)nc2c1c(=O)[nH]c(=O)n2CC(C)C | i | -6.22* | i | i | i
CCOC(=O)C1=C(CSc2nc(-c3ccccc3)ccc2C#N)OC(N)=C(C#N)C1c1cccnc1 (configuration not stated) | i | -6.1* | i | i | i
CC(C)(C)OC(=O)N1CCC(CNC(=O)c2cccs2)CC1 | i | i | i | i | i
COC(=O)c1ccc(NC(=O)c2cccc(C)c2[N+](=O)[O-])cc1 | i | -6.25* | i | i | i
NS(=O)(=O)c1ccc(CCNC(=O)c2ccc(NS(=O)(=O)c3ccc4[nH]c(=O)[nH]c4c3)cc2)cc1 | i | i | i | i | i
CCN(CC)Cc1c(O)ccc2c(=O)c(-c3ccc(Cl)cc3)coc12 | i | i | i | i | i
CC(CCc1ccccc1)NC(=O)COc1ccc(S(=O)(=O)N2CCOCC2)cc1[N+](=O)[O-] (configuration not stated) | i | i | i | i | i
SMILES | MrgX1 ag | MrgX1 antagonist | MrgX1 PAM | RGS4 inh | RGS4 act
COc1ccc(/C=C/C(=O)OCC(=O)Nc2ccc(Cl)c(S(=O)(=O)N(C)C)c2)cc1OC | i | i | i | i | -9.44*
Nc1c(C(=O)C2CC2)sc2nc(-c3ccccc3)cc(C(F)(F)F)c12 | i | i | i | i | -9.35*
COc1ccc(C2CC(C(F)(F)F)n3nc(CO)c(Cl)c3N2)cc1OC (configuration not stated) | i | i | i | i | i
CCN(CC)CCN1c2ccccc2Sc2ccccc21 | i | i | i | i | -7.09*
N/C(=N\OC(=O)c1cccnc1)c1ccc(Cl)cc1Cl | i | -4.6* | i | i | i
O=C(CSc1nnc(-c2cccnc2)o1)Nc1cccc(F)c1 | i | i | i | i | i
Cc1c(O)ccc(C(=O)CN2CCN(c3ccc(F)cc3)CC2)c1O | i | i | i | i | i

Screening results from PubChem BioAssay.
